{"data": "Measured values from different studies", "note": "Compare with care: the assays were run in different laboratories."}
{"Structure (SMILES)": "CC[C@H](C)C[C@H](C)CCCCCCCCC(=O)N[C@H]1C[C@@H](O)[C@@H](NCCN)NC(=O)[C@@H]2[C@@H](O)CCN2C(=O)[C@H]([C@H](O)CCN)NC(=O)[C@H]([C@H](O)[C@@H](O)c2ccc(O)cc2)NC(=O)[C@@H]2C[C@@H](O)CN2C(=O)[C@H]([C@@H](C)O)NC1=O", "organism": "Nakaseomyces glabratus", "assay": "microbial growth, broth dilution", "system": "MY1381", "quantity": "MIC", "value": "0.25 µg/mL"}
{"Structure (SMILES)": "CC(C)CCCCCCCCCCCCCCc1cc(O)cc(O)c1", "organism": "Bacillus subtilis", "assay": "microbial growth", "quantity": "IC50", "value": "10.2 µM"}
{"Structure (SMILES)": "NC[C@H]1O[C@H](O[C@H]2[C@H](O)[C@@H](O[C@H]3O[C@H](CO)[C@@H](O)[C@H](N)[C@H]3O)[C@H](N)C[C@@H]2N)[C@H](N)C[C@@H]1O", "organism": "Listeria monocytogenes", "assay": "microbial growth", "system": "ATCC19115", "quantity": "MIC", "value": "4.7 µg/mL"}
{"Structure (SMILES)": "Cc1c(NN=C(C#N)C2=NC(=O)CS2)c(=O)n(-c2ccccc2)n1C", "organism": "Bacillus subtilis", "assay": "microbial growth, well diffusion", "conditions": "100000 µg/mL", "quantity": "inhibition zone", "value": "26 mm"}
{"Structure (SMILES)": "Cc1ccccc1C(=O)NN=Cc1ccc(O)c(Br)c1", "organism": "Cryptococcus neoformans", "assay": "microbial killing", "quantity": "MFC", "value": "4 µg/mL"}
{"Structure (SMILES)": "CC(=O)C1=C(O)C(CC(C)C)NC1=O (stereo not drawn)", "organism": "Proteus vulgaris", "assay": "microbial growth", "system": "ATCC33420", "quantity": "MIC", "value": "> 200 µg/mL"}
{"Structure (SMILES)": "CCCCCCCC/C=C\\CCCCCCCCNC(=O)CP(=O)(O)O", "organism": "Bacillus subtilis", "assay": "microbial growth", "system": "ATCC23857", "quantity": "MIC", "value": "200 µg/mL"}
{"Structure (SMILES)": "CC1(C)S[C@@H]2[C@H](NC(=O)[C@H](N)c3ccccc3)C(=O)N2[C@H]1C(=O)O", "organism": "Proteus vulgaris", "assay": "microbial growth, well diffusion", "system": "ATCC13315", "conditions": "60000 µg/mL", "quantity": "inhibition zone", "value": "25 mm"}
{"Structure (SMILES)": "CCCCCCCCCCCCCCCc1cc(O)cc(O)c1", "organism": "Listeria monocytogenes", "assay": "microbial growth", "system": "ATCC19115", "quantity": "IC50", "value": "> 200 µM"}
{"Structure (SMILES)": "CCCC(=O)CP(=O)(O)O", "organism": "Bacillus subtilis", "assay": "microbial growth", "system": "ATCC23857", "quantity": "MIC", "value": "> 200 µg/mL"}
{"Structure (SMILES)": "CCC[C@H]1CN(c2cccc(OC(F)(F)F)c2)C(=O)CN1Cc1cncn1Cc1ccc(Br)cc1", "organism": "Cryptococcus neoformans", "assay": "microbial growth, broth dilution", "quantity": "MIC", "value": "3 to 6 µM"}
{"Structure (SMILES)": "CCCCCCCCCCCCCCCC(=O)C(F)(F)P(=O)(O)O", "organism": "Bacillus subtilis", "assay": "microbial growth", "system": "ATCC23857", "quantity": "MIC", "value": "200 µg/mL"}
{"Structure (SMILES)": "CC(C)C(C)CCCCCCCCCCCc1cc(O)cc(O)c1 (stereo not drawn)", "organism": "Bacillus subtilis", "assay": "microbial growth", "quantity": "IC50", "value": "11.4 µM"}
{"Structure (SMILES)": "O=C(CCCCCCCCCCOc1ccccc1)CP(=O)(O)O", "organism": "Bacillus subtilis", "assay": "microbial growth", "system": "ATCC23857", "quantity": "MIC", "value": "> 200 µg/mL"}
{"Structure (SMILES)": "CCCSc1ccc2nc(NC(=O)OC)[nH]c2c1", "organism": "Cryptococcus neoformans", "assay": "microbial growth, broth dilution", "conditions": "72 h, clinical isolate", "quantity": "IC50", "value": "1.25 µM"}
